Legend:
[1] = biological target: T1, Adenosine receptor A1 (Homo sapiens) (UniProt P30542); experiment: (§1) Agonist activity at adenosine A1 receptor assessed as inhibition of forskolin-stimulated [3H]cAMP accumulation in CHO cells; type: functional, cell-based; settings: concentration not given here
T1 sequence (whole entry): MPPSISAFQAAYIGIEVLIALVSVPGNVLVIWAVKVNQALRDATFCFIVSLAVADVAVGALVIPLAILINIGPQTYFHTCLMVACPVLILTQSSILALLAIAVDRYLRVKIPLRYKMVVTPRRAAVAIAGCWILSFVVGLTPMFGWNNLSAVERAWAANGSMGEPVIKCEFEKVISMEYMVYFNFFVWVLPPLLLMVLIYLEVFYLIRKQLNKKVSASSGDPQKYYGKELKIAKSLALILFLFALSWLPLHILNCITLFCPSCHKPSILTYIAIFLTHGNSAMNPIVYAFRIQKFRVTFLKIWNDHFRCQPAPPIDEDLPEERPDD
Procedure, shortened: (§2)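 Clonal CHO cells stably expressing human A1 (CHO-A1H) or human A3 (CHO-A3) grown to confluence in 24-well dishes. Labelled with [3H]adenine 2 h at 37 °C in HEPES-buffered Hank's, washed, rolipram 10 µM 15 min. Agonist 5 min, then forskolin 3 µM a further 10 min. Stopped with HCl; [3H]-cAMP isolated on alumina columns, scintillation counted. pEC50 from sigmoidal fits; triplicate determinations.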

Adenosine receptor A1 [2] = biological target: T2, Adenosine receptor A1 (Homo sapiens, UniProt P30542); experiment: as §1; type: functional, cell-based; procedure, shortened: as §2
T2 sequence (P30542 whole entry): T1 sequence (whole entry)

[3] = biological target: T1, Adenosine receptor A1 (Homo sapiens); experiment: Ratio of pEC50 to pKd at human adenosine A1 receptor in CHO cells; type: cell-based
Procedure, shortened: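 Derived as the difference between -log EC50 from forskolin (3 µM)-stimulated [3H]-cAMP inhibition in CHO-A1H cells and -log KD from inhibition of 1 nM [3H]-DPCPX binding to intact CHO-A1H cells.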

[4] = biological target: T1, Adenosine receptor A1 (Homo sapiens); experiment: (§3) Displacement of [3H]DPCPX from human adenosine A1 receptor in CHO cells; type: cell-based; settings: concentration not given here
Procedure, shortened: (§4)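 Whole confluent CHO-A1H cells in serum-free DMEM/F12 with competing ligand plus [3H]-DPCPX 1 nM final, 2 h at 37 °C in 5% CO2. Nonspecific binding with 10 µM XAC. Washed twice with cold PBS, scintillant added, counted.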

Adenosine receptor A1 [5] = biological target: T2, Adenosine receptor A1; experiment: as §3; type: cell-based; procedure, shortened: as §4
Adenosine receptor A2b = biological target: T3, Adenosine receptor A2b (Homo sapiens, UniProt P29275); experiment: Activity at human adenosine A2B receptor assessed as stimulation of [3H]cAMP accumulation in CHO cells; type: functional, cell-based
T3 sequence (P29275 whole entry): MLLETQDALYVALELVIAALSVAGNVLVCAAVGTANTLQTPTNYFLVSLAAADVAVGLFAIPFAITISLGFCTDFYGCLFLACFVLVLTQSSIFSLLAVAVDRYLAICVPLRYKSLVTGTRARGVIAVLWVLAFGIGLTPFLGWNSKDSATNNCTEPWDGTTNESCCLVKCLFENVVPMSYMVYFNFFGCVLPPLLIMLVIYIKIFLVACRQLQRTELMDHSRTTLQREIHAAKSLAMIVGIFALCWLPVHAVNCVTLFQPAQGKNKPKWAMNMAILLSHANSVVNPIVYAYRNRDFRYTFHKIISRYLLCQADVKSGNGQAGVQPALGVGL
Procedure, shortened: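 CHO cells expressing human A2B receptor, confluent in 24-well dishes, [3H]adenine-labelled 2 h at 37 °C in HEPES-buffered Hank's, then rolipram 10 µM 15 min. Agonist added 10 min without forskolin. HCl termination, alumina-column isolation of [3H]-cAMP, scintillation counting. pEC50 by sigmoidal curve fitting; each experiment in triplicate.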

Adenosine receptor A3 = biological target: T4, Adenosine receptor A3 (Homo sapiens, UniProt P0DMS8); experiment: Activity at human adenosine A3 receptor assessed as inhibition of forskolin-stimulated cAMP accumulation in CHO cells; type: functional, cell-based; procedure, shortened: as §2
T4 sequence (P0DMS8 whole entry): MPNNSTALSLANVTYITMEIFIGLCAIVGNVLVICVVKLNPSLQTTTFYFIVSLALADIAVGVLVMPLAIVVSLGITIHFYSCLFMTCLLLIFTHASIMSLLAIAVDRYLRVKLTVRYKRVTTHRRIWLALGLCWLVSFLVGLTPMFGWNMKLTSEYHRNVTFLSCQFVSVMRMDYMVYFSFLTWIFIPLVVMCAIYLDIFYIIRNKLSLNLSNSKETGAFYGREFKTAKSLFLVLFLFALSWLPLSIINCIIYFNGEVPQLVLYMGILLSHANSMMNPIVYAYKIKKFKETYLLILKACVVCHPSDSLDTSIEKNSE

Adenosine receptor A1 [6] = biological target: T2, Adenosine receptor A1; experiment: Activity at human adenosine A1 receptor assessed as inhibition of forskolin-stimulated cAMP accumulation in CHO cells; type: functional, cell-based; procedure, shortened: as §2
Adenosine receptor A2a = Adenosine receptor A2a (Homo sapiens, UniProt P29274); experiment: Activity at human adenosine A2A receptor assessed as stimulation of [3H]cAMP accumulation in CHO cells; type: functional, cell-based
Sequence of Adenosine receptor A2a (P29274 whole entry): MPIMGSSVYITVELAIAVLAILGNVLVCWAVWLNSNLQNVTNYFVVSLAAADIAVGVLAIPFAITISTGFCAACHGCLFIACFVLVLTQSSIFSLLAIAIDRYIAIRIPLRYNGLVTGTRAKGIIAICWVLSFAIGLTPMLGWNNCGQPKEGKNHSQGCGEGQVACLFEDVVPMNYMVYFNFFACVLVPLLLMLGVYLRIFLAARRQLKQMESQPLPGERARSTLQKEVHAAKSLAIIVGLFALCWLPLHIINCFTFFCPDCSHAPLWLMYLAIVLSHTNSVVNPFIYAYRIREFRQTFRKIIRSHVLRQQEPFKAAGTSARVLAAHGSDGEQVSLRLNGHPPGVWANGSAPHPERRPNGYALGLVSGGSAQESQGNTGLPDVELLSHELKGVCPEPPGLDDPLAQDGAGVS

Row | SMILES | inhibition [1] | EC50 (Adenosine receptor A1 [2]) | Ratio [3] | inhibition [4] | Kd (Adenosine receptor A1 [5]) | EC50 (Adenosine receptor A2b) | EC50 (Adenosine receptor A3) | EC50 (Adenosine receptor A1 [6]) | EC50 (Adenosine receptor A2a)
1 | O=C(CCCCCNC(=O)COc1ccc(/C=C/C2=[N+]3C(=Cc4ccc(-c5cccs5)n4[B-]3(F)F)C=C2)cc1)NCCCCNc1ncnc2c1ncn2[C@@H]1O[C@H](CO)[C@@H](O)[C@H]1O | 96% | 5.13 nM | 1.64 | 48.1% | 224 nM |  |  |  | 
2 | CCNC(=O)[C@H]1O[C@@H](n2cnc3c(NCCCNC(=O)CCCCCNC(=O)COc4ccc(/C=C/C5=[N+]6C(=Cc7ccc(-c8cccs8)n7[B-]6(F)F)C=C5)cc4)ncnc32)[C@H](O)[C@@H]1O | 92% | 0.692 nM | 2.55 | 50.9% | 245 nM |  |  |  | 
3 | CCNC(=O)[C@H]1O[C@@H](n2cnc3c(N)ncnc32)[C@H](O)[C@@H]1O | 98% |  |  | 83.3% |  |  |  |  | 
4 | CCNC(=O)[C@H]1O[C@@H](n2cnc3c(NCCCCCCCCNC(=O)CCCCCNC(=O)COc4ccc(/C=C/C5=[N+]6C(=Cc7ccc(-c8cccs8)n7[B-]6(F)F)C=C5)cc4)ncnc32)[C@H](O)[C@@H]1O | 77% | 12 nM |  |  |  |  |  |  | 
5 | CCNC(=O)[C@H]1O[C@@H](n2cnc3c(NCCCCNC(=O)CCCCCNC(=O)COc4ccc(/C=C/C5=[N+]6C(=Cc7ccc(-c8cccs8)n7[B-]6(F)F)C=C5)cc4)ncnc32)[C@H](O)[C@@H]1O | 99% | 3.39 nM | 1.67 | 49.3% | 158 nM | 2040 nM | 2.69 nM | 3.39 nM | 174 nM
6 | CCNC(=O)[C@H]1O[C@@H](n2cnc3c(NCCCCCNC(=O)CCCCCNC(=O)COc4ccc(/C=C/C5=[N+]6C(=Cc7ccc(-c8cccs8)n7[B-]6(F)F)C=C5)cc4)ncnc32)[C@H](O)[C@@H]1O | 96% | 0.708 nM |  |  |  |  |  |  | 
